Our source for the MIC, IC50 and MCC values is ChEMBL document CHEMBL1154607, “Searching for new cures for tuberculosis: design, synthesis, and biological evaluation of 2-methylbenzothiazoles” (J Med Chem, 2009).

In data set [1] the test system is Mycobacterium tuberculosis. Nature of the data set: Antimycobacterial activity against Mycobacterium tuberculosis H37Rv after 7 days by microplate alamar blue assay. The format is functional. The conditions noted are these: 168 h. An outline of the steps: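 M. tuberculosis H37Rv growth inhibition was read by microplate Alamar blue assay (MABA). The value is reported as the minimum inhibitory concentration (MIC), in μM.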
In general terms: Resazurin is reduced to fluorescent resorufin, in cell work by metabolically active cells.

Data set [2] has as its system Plasmodium falciparum. The data set can be described thus: Antimicrobial activity against chloroquine and pyrimethamine-resistant Plasmodium falciparum K1 in erythrocytes. The format is functional, organism-based.
Data set [3] concerns Leishmania donovani. The data set can be described thus: Antimicrobial activity against Leishmania donovani MHOM/ET/67/L82 axenic amastigote forms. The format is functional, organism-based.
The test system of data set [4] is Trypanosoma cruzi. The data set can be described thus: Antimicrobial activity against Trypanosoma cruzi Tulahuen C2C4 amastigote forms infected in rat L6 cells. The format is functional, organism-based.
Data set [5] can be described thus: Cytotoxicity against african green monkey Vero cells after 72 hrs. The format is cell-based. The conditions noted are these: chlorocebus sabaeus, read-out: MIC. Summed up: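 Toxicity was tested in Vero cells, and the value is reported as IC50 in μM.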
In data set [6] the test system is Trypanosoma brucei rhodesiense. The data set can be described thus: Antimicrobial activity against Trypanosoma brucei rhodesiense STIB 900 trypomastigote forms. The format is functional, organism-based.

In brackets after ≈: the same amount, converted by molar mass.

Broadly, the MIC is the least concentration at which growth counts as inhibited. In data set [1], `Cc1nc2cc(OCc3cc(C(=O)N[C@H](C(=O)NNC(=O)c4ccncc4)c4ccccc4)no3)ccc2s1` registered an MIC of 47.5 µM (≈ 25.8 µg/mL).

One may read the IC50 as the midpoint of a concentration-inhibition curve. `COC(=O)[C@@H](NC(=O)c1cc(COc2nc3ccccc3s2)on1)c1ccccc1`: the concentration for half-maximal inhibition (IC50) was above 5 µM in data set [2], 4.99 µM in data set [3], 26.8 µM in data set [4] and 88.6 µM in data set [6]. For the same compound, the MIC in data set [1] is 15.2 µM (≈ 6.44 µg/mL). Also, the MCC at 72 h in data set [5] is above 128 µM.

Take `COC(=O)c1ccccc1NC(=O)c1cc(COc2ccc3sc(C)nc3c2)on1`: it took 30.2 µM (≈ 12.8 µg/mL) to inhibit growth in data set [1] (MIC). Further, the MCC at 72 h in data set [5] is above 128 µM.

In the case of `Cc1nc2cc(OCc3cc(C(=O)N4CCCCC4)no3)ccc2s1`, in data set [1], the MIC stood at 120 µM (≈ 42.7 µg/mL).

`COC(=O)[C@H](CCSC)NC(=O)c1cc(COc2ccc3sc(C)nc3c2)on1` had an MIC in data set [1] of 3.7 µM (≈ 1.61 µg/mL). In addition, the MCC at 72 h in data set [5] was above 128 µM.

Take `Cc1nc2cc(OCc3cc(C(=O)N[C@H](C(=O)O)c4ccccc4)no3)ccc2s1`: the IC50 was above 5 µM in data set [2], 32.3 µM in data set [3], above 90 µM in data set [4] and 89.5 µM in data set [6]. In data set [1], this compound gave an MIC above 128 µM.

`Cc1nc2cc(OCc3cc(C(=O)N(C)C)no3)ccc2s1` displayed an MIC in data set [1] above 128 µM.

As to `COC(=O)[C@@H](NC(=O)c1cc(COc2cccc3sc(C)nc23)on1)c1ccccc1`, the IC50 in data set [2] is above 5 µM; in data set [3], 4.12 µM; in data set [4] it was 18.8 µM; in data set [6], above 90 µM. In data set [1], this compound gave an MIC of 7.4 µM (≈ 3.24 µg/mL). Further, the MCC at 72 h in data set [5] is above 128 µM.

`Cc1nc2cc(OCc3cc(C(=O)N4CCN(C)CC4)no3)ccc2s1` came in with an MIC in data set [1] above 128 µM. The MCC at 72 h in data set [5] is above 128 µM.

Take `Cc1nc2cc(OCc3cc(C(=O)O)no3)ccc2s1`: the MIC in data set [1] is above 128 µM.

Turning to `CCN(CC)C(=O)c1cc(COc2ccc3sc(C)nc3c2)on1`, in data set [1], the MIC is above 128 µM.

On to `COC(=O)[C@@H](NC(=O)c1cc(COc2ccccc2)on1)c1ccccc1`, for which the IC50 is above 5 µM in data set [2], 13.5 µM in data set [3], 45.9 µM in data set [4] and above 90 µM in data set [6]. This compound also displayed an MIC in data set [1] of 3.5 µM (≈ 1.28 µg/mL). The MCC at 72 h in data set [5] was above 128 µM.

Regarding `COC(=O)[C@@H](NC(=O)c1cc(COc2ccc3sc(-c4cccc(C(F)(F)F)c4)nc3c2)on1)c1ccccc1`, the MIC in data set [1] came out at 59.5 µM (≈ 33.8 µg/mL).

`COC(=O)[C@H](Cc1ccccc1)NC(=O)c1cc(COc2ccc3sc(C)nc3c2)on1` displayed an MIC in data set [1] of 14.4 µM (≈ 6.5 µg/mL). Moreover, the MCC at 72 h in data set [5] is above 128 µM.

Consider `COC(=O)[C@@H](NC(=O)c1nc(COc2ccc3sc(C)nc3c2)cs1)c1ccccc1`, for which the IC50 in data set [2] was determined as 4.86 µM; in data set [3] it was 4.44 µM; in data set [4], 14.5 µM; in data set [6], 37.5 µM. Further, 62.5 µM (≈ 28.3 µg/mL) was the least that counted as inhibitory in data set [1] (MIC).

In the case of `Cc1nc2cc(OCc3cc(C(=O)N4CCOCC4)no3)ccc2s1`, the MIC in data set [1] was above 128 µM.

In the case of `COC(=O)[C@@H](NC(=O)c1cc(COc2ccc3sc(C)nc3c2)on1)c1ccccc1Cl`, the MIC in data set [1] stood at 15.5 µM (≈ 7.31 µg/mL). The MCC at 72 h in data set [5] was above 128 µM.

As for `COC(=O)[C@H](CC(C)C)NC(=O)c1cc(COc2ccc3sc(C)nc3c2)on1`, the IC50 in data set [2] stood at 4.57 µM; in data set [3], 2.79 µM; in data set [4], 12.3 µM; in data set [6] it was 18.7 µM. Further, the minimal inhibitory concentration (MIC) in data set [1] was 3.8 µM (≈ 1.59 µg/mL). In addition, the MCC at 72 h in data set [5] was above 128 µM.

Consider `COC(=O)[C@@H](NC(=O)c1cc(COc2ccc3sc(C)nc3c2)on1)c1ccccc1`, for which the IC50 in data set [2] was 3.97 µM; in data set [3], 27.5 µM; in data set [4] it was above 90 µM; in data set [6], 74.2 µM. Also, in data set [1], inhibition of growth (MIC) required 1.4 µM (≈ 0.612 µg/mL). For the same compound, the MCC at 72 h in data set [5] is above 128 µM.

Take `COC(=O)[C@@H](NC(=O)c1ccc2sc(C)nc2c1)c1ccccc1`: inhibition of growth in data set [1] (MIC) required 13 µM (≈ 4.43 µg/mL). The MCC at 72 h in data set [5] is above 128 µM.

`Cc1nc2cc(OCc3cc(C(=O)N4CCNCC4)no3)ccc2s1`: the MIC in data set [1] was above 128 µM.

Turning to `Cc1nc2cc(OCc3cc(C(=O)N[C@H](C(=O)NO)c4ccccc4)no3)ccc2s1`, the IC50 came out at 1.82 µM in data set [2], 3.25 µM in data set [3], 6.2 µM in data set [4] and 0.415 µM in data set [6]. The same compound came in with an MIC in data set [1] above 128 µM.

On to `Cc1nc2cc(OCc3cc(C(=O)N4CCCCO4)no3)ccc2s1`, for which the MIC in data set [1] is 7.8 µM (≈ 2.8 µg/mL).

With `COC(=O)[C@H](NC(=O)c1cc(COc2ccc3sc(C)nc3c2)on1)c1ccccc1`, the IC50 in data set [2] amounted to 3.33 µM; in data set [3] it was 22.3 µM; in data set [4], 37.5 µM; in data set [6], 89.5 µM. In addition, the MIC in data set [1] was found to be 1.9 µM (≈ 0.831 µg/mL). In data set [5], the MCC at 72 h was above 128 µM.

As to `Cc1nc2cc(OCc3cc(C(=O)NCc4ccccc4)no3)ccc2s1`, the IC50 is 3.43 µM in data set [2], 8.8 µM in data set [3], above 90 µM in data set [4] and 86.9 µM in data set [6]. In data set [1], this compound showed a minimum inhibitory concentration (MIC) above 128 µM.

Regarding `CCOC(=O)c1cc(COc2ccc3sc(C)nc3c2)on1`, the MIC in data set [1] is above 128 µM.

Turning to `Cc1nc2cc(OCc3cc(C(=O)NO)no3)ccc2s1`, the IC50 in data set [2] was found to be 2.76 µM; in data set [3] it was 6.06 µM; in data set [4] it was 15.9 µM; in data set [6], 1.85 µM. Also, the minimum inhibitory concentration (MIC) in data set [1] is above 128 µM.

`Cc1nc2cc(OCc3cc(C(=O)N[C@H](CO)c4ccccc4)no3)ccc2s1`: the IC50 in data set [2] was 2.56 µM; in data set [3], above 90 µM; in data set [4], above 90 µM; in data set [6] it was 31.2 µM. In data set [1], the minimum inhibitory concentration (MIC) was above 128 µM.

Regarding `COC(=O)[C@@H](NC(=O)c1cc(C)on1)c1ccccc1`, the IC50 in data set [2] is above 5 µM; in data set [3], 56.3 µM; in data set [4], above 90 µM; in data set [6], above 90 µM. This compound yielded an MIC in data set [1] of 37 µM (≈ 10.1 µg/mL). The MCC at 72 h in data set [5] is above 128 µM.

Take `COC(=O)[C@@H](NC(=O)c1cc(COc2ccc3sc(C)nc3c2)on1)c1ccc(OC)cc1`: the lowest concentration to inhibit growth in data set [1] (MIC) was 12.2 µM (≈ 5.7 µg/mL). For the same compound, in data set [5], the MCC at 72 h is above 128 µM.

For the compound `COC(=O)[C@@H](NC(=O)c1cc(COc2ccc3sc(C)nc3c2)on1)c1ccc(O)cc1`, the IC50 in data set [2] came to 2.5 µM; in data set [3], 4.48 µM; in data set [4] it was 26.4 µM; in data set [6], 88.9 µM. Also, in data set [1], the MIC was determined as 15.4 µM (≈ 6.98 µg/mL). In addition, in data set [5], the MCC at 72 h is above 128 µM.

With `Cc1nc2cc(OCc3cc(C(=O)NNC(=O)c4ccncc4)no3)ccc2s1`, the half-maximal inhibitory concentration (IC50) was above 5 µM in data set [2], above 90 µM in data set [3], above 90 µM in data set [4] and 38 µM in data set [6]. The compound further displayed an MIC in data set [1] of 4.4 µM (≈ 1.8 µg/mL). In addition, the MCC at 72 h in data set [5] is above 128 µM.

For the compound `COC(=O)[C@@H](NC(=O)c1cc(COc2ccc3sc(C)nc3c2)on1)C(C)C`, the MIC in data set [1] is above 128 µM.

As for `COC(=O)[C@@H](NC(=O)c1cc(CSc2nc3ccccc3s2)on1)c1ccccc1`, the IC50 in data set [2] was above 5 µM; in data set [3], 6.03 µM; in data set [4], 16.9 µM; in data set [6], 88.9 µM. The MIC in data set [1] was 13 µM (≈ 5.71 µg/mL). Besides, the MCC at 72 h in data set [5] was above 128 µM.

As to `O=C(Cn1ccnc1[N+](=O)[O-])NCc1ccccc1` [BENZNIDAZOLE], the IC50 in data set [4] is 0.521 µM.

Compound `NNC(=O)c1ccncc1` [ISONIAZID] showed a minimum inhibitory concentration (MIC) in data set [1] of 0.5 µM (≈ 0.0686 µg/mL). In addition, in data set [5], the MCC at 72 h was above 128 µM.

The compound `CCCCCCCCCCCCCCCCOP(=O)([O-])OCC[N+](C)(C)C` [MILTEFOSINE] showed an IC50 in data set [3] of 0.142 µM.

For the compound `CO[C@H]1/C=C/O[C@@]2(C)Oc3c(C)c(O)c4c(O)c(c(/C=N/N5CCN(C)CC5)c(O)c4c3C2=O)NC(=O)/C(C)=C\C=C\[C@H](C)[C@H](O)[C@@H](C)[C@@H](O)[C@@H](C)[C@H](OC(C)=O)[C@@H]1C` [RIFAMPIN], the minimum inhibitory concentration (MIC) in data set [1] was found to be 0.1 µM (≈ 0.0823 µg/mL). Besides, the MCC at 72 h in data set [5] stood at 127 µM.
